Test results taken from ChEMBL document CHEMBL2429843 (J Med Chem, 2013).
Active and inactive are the calls of the source. The rule behind the calls is not given here.

How the values were obtained:
[1] = Selectivity ratio for Escherichia coli TrmD over human SET7/9
[2] = Dissociation constant, pKa of the compound; type: physicochemical
[3] = Selectivity ratio for Escherichia coli TrmD over human PRMT1
[4] = biological target: T1, Histone-lysine N-methyltransferase SETD7 (Homo sapiens) (UniProt Q8WTS6); assay: Inhibition of human SET7/9 at 20 uM relative to control
T1 sequence (whole entry): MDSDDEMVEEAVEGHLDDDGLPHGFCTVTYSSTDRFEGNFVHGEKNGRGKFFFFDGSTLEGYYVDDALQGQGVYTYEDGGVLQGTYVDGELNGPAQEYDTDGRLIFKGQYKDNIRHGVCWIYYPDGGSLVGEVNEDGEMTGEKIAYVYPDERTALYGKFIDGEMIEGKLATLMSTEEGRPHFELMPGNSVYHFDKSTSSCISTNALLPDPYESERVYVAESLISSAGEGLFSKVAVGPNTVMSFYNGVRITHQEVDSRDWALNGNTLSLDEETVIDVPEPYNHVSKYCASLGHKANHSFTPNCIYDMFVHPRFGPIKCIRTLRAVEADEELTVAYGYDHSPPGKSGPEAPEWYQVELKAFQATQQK

[5] = biological target: Protein arginine N-methyltransferase 1 (Homo sapiens) (UniProt Q99873); assay: Inhibition of human PRMT1 at 20 uM relative to control
Chain of Protein arginine N-methyltransferase 1 (Homo sapiens) (Q99873 whole entry, looked up): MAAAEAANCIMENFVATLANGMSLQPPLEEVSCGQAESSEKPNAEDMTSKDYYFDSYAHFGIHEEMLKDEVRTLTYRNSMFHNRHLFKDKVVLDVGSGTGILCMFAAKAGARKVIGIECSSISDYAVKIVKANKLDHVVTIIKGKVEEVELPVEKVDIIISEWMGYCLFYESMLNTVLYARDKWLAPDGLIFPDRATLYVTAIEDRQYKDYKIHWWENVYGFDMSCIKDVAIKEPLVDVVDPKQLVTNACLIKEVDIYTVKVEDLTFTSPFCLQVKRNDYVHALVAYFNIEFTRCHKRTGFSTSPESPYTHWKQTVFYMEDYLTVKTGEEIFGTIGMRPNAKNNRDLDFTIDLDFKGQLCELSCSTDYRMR

[6] = Selectivity ratio of IC50 for Staphylococcus aureus TrmD to IC50 for Escherichia coli TrmD
[7] = Selectivity ratio of IC50 for Escherichia coli TrmD to IC50 for Pseudomonas aeruginosa TrmD
[8] = Inhibition of Pseudomonas aeruginosa TrmD using S-[methyl-3H] adenosyl-L-methionine as substrate assessed as leucine-tRNA methylation after 1 hr by scintillation proximity assay
Method in brief: (§1)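 Radiometric SPA: TrmD in 50 mM HEPES pH 7.5 with 5 mM MgCl2 (E. coli and K. pneumoniae 10 nM, S. aureus 10 nM, P. aeruginosa 5 nM, H. influenzae 4 nM in enzyme reagent), mixed 1:1 with a reagent of 0.05 μM [3H]SAM, 2 μM unlabelled SAM and 2 μM synthetic E. coli leucine-tRNA. Compounds are 2-fold serial DMSO dilutions. Incubation is 1 h at room temperature.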

Klebsiella pneumoniae = assay: Inhibition of Klebsiella pneumoniae TrmD using S-[methyl-3H] adenosyl-L-methionine as substrate assessed as leucine-tRNA methylation after 1 hr by scintillation proximity assay; method in brief: as §1
[9] = Inhibition of Acinetobacter baumannii TrmD using S-[methyl-3H] adenosyl-L-methionine as substrate assessed as leucine-tRNA methylation after 1 hr by scintillation proximity assay
[10] = Inhibition of Haemophilus influenzae TrmD using S-[methyl-3H] adenosyl-L-methionine as substrate assessed as leucine-tRNA methylation after 1 hr by scintillation proximity assay; method in brief: as §1
[11] = Inhibition of Staphylococcus aureus TrmD using S-[methyl-3H] adenosyl-L-methionine as substrate assessed as leucine-tRNA methylation after 1 hr by scintillation proximity assay; method in brief: as §1
[12] = Inhibition of Escherichia coli TrmD using S-[methyl-3H] adenosyl-L-methionine as substrate assessed as leucine-tRNA methylation after 1 hr by scintillation proximity assay; method in brief: as §1
Haemophilus influenzae = assay: Antibacterial activity against recombinant Haemophilus influenzae harboring acrB::cap mutant assessed as growth inhibition by broth microdilution method; type: functional
[13] = biological target: T1, Histone-lysine N-methyltransferase SETD7 (Homo sapiens); assay: Inhibition of human SET7/9

Row | Selectivity ratio [1] | pKa [2] | Selectivity ratio [3] | inhibition [4] | inhibition [5] | Ratio IC50 [6] | Ratio IC50 [7] | IC50 [8] | IC50 (Klebsiella pneumoniae) | IC50 [9] | Structure (SMILES) | IC50 [10] | IC50 [11] | IC50 [12] | MIC (Haemophilus influenzae) | inhibition [13]
1 | 50 | 6.5 | 50 | < 10% | < 10% | 5 | 10 | 67 nM | 310 nM | 230 nM | O=C(NCc1ccc(CNCc2ncc[nH]2)cc1)c1csc2nc[nH]c(=O)c12 | 1500 nM | 8200 nM | 520 nM | – | –
2 | 50 | 14.4 | 50 | < 10% | < 10% | 5 | 10 | 98 nM | 830 nM | 610 nM | NCc1ccc(CNC(=O)c2csc3nc[nH]c(=O)c23)cc1 | 560 nM | 4300 nM | 910 nM | – | –
3 | – | – | – | – | – | – | – | – | – | – | Nc1ncnc2c1ncn2[C@@H]1O[C@H](C[C@@H](N)CC[C@H](N)C(=O)O)[C@@H](O)[C@H]1O [SINEFUNGIN] | 1900 nM | 160000 nM | 11000 nM | – | Active

Row | Structure (SMILES) | Selectivity ratio [1] | pKa [2] | Selectivity ratio [3] | inhibition [4] | inhibition [5] | Ratio IC50 [6] | Ratio IC50 [7] | IC50 [8] | IC50 (Klebsiella pneumoniae) | IC50 [9] | IC50 [10] | IC50 [11] | IC50 [12] | MIC (Haemophilus influenzae) | inhibition [13]
4 | O=C(NCc1ccc(CN2CCC(O)C2)cc1)c1csc2nc[nH]c(=O)c12 (stereo not drawn) | 50 | – | 50 | < 10% | < 10% | – | – | – | – | – | 370 nM | 4400 nM | 420 nM | 3.1 µM | –
